The source made the active and inactive calls. The calls are words filed in the database; no cut-off is given here.
Experiments:
[1] = Half life of thermal relaxation of the compound in DMSO-d6/phosphate-buffer at pH 7.4 in dark at 50 uM by UV/vis-spectroscopy; assay type: physicochemical; conditions: pH 7.4, 50 µM
In short: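 Photoisomer relaxation to (E) monitored in the dark by UV/vis spectroscopy at 50 μM in DMSO-d6/phosphate buffer (pH 7.4) 1:200 (v/v), 25 °C; half-life derived from this thermal back-isomerization.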

[2] = molecular target: T1, Sodium- and chloride-dependent GABA transporter 1 (Mus musculus, UniProt P31648); experiment: Inhibition of mouse GAT1 stably expressed in HEK293 assessed as inhibition of [3H]GABA uptake treated with compound irradiated at 375 nm for 30 mins measured after 25 mins by liquid scintillation counting; assay type: cell-based
[3] = Half life of thermal relaxation of the compound in D2O in dark at 10 mM by 1H NMR analysis; assay type: physicochemical; conditions: 10000 µM
In short: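 Thermal relaxation of the photoisomer back to the (E)-form followed in the dark by 1H NMR in D2O, 10 mM, at 37 °C.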

[4] = molecular target: T1, Sodium- and chloride-dependent GABA transporter 1; experiment: Inhibition of mouse GAT1 stably expressed in HEK293 assessed as inhibition of [3H]GABA uptake treated with compound irradiated at 350 nm for 30 mins measured after 25 mins by liquid scintillation counting; assay type: cell-based
[5] = molecular target: T2, GABA transporter 4 (Mus musculus, UniProt P31650); experiment: Inhibition of mouse GAT4 stably expressed in HEK293 assessed as inhibition of [3H]GABA uptake after 25 mins by liquid scintillation counting; assay type: cell-based
T2 sequence (P31650 whole entry): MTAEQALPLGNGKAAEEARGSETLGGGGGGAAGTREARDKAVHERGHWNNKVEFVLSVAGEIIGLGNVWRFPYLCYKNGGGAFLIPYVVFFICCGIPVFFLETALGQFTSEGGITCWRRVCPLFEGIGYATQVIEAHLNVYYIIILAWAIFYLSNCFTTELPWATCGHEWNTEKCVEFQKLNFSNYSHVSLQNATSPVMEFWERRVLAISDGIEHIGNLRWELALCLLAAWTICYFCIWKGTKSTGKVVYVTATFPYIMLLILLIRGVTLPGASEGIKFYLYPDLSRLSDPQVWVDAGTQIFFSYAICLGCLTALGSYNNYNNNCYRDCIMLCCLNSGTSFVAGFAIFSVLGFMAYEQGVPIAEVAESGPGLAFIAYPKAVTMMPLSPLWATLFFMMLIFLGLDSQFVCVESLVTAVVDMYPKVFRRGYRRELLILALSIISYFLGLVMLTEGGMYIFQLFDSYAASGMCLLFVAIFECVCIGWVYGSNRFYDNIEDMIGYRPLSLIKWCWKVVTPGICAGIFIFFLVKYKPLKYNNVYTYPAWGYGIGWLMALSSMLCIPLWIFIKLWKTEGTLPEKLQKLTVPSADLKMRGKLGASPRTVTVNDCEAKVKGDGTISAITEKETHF
In short: (§1)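 HEK cells stably expressing the individual murine GABA transporter subtype; standardized [3H]GABA uptake assay adapted for photoswitchable ligands, run with the pure (E)-isomers; inhibition expressed as pIC50 ± SEM.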

[6] = molecular target: T3, GABA transporter 2 (Mus musculus, UniProt P31651); experiment: Inhibition of mouse GAT2 stably expressed in HEK293 assessed as inhibition of [3H]GABA uptake after 25 mins by liquid scintillation counting; assay type: cell-based; in short: as §1
T3 sequence (P31651 whole entry): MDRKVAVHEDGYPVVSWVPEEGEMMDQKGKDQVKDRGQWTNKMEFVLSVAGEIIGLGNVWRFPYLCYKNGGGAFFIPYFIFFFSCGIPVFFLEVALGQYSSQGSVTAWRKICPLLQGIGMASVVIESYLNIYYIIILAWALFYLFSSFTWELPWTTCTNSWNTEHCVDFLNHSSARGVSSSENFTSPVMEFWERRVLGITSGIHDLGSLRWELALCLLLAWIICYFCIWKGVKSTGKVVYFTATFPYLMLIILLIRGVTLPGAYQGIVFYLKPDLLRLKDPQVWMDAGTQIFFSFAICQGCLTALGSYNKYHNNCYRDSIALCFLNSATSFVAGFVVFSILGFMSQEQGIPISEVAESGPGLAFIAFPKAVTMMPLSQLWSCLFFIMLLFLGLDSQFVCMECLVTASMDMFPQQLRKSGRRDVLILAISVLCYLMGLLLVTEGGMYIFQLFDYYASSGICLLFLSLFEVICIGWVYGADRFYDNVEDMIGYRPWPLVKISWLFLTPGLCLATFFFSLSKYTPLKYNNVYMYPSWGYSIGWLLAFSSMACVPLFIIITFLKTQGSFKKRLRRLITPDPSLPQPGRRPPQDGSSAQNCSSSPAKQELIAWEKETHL

[7] = molecular target: T4, GABA transporter 3 (Mus musculus, UniProt P31649); experiment: Inhibition of mouse GAT3 stably expressed in HEK293 assessed as inhibition of [3H]GABA uptake after 25 mins by liquid scintillation counting; assay type: cell-based; in short: as §1
T4 sequence (P31649 whole entry): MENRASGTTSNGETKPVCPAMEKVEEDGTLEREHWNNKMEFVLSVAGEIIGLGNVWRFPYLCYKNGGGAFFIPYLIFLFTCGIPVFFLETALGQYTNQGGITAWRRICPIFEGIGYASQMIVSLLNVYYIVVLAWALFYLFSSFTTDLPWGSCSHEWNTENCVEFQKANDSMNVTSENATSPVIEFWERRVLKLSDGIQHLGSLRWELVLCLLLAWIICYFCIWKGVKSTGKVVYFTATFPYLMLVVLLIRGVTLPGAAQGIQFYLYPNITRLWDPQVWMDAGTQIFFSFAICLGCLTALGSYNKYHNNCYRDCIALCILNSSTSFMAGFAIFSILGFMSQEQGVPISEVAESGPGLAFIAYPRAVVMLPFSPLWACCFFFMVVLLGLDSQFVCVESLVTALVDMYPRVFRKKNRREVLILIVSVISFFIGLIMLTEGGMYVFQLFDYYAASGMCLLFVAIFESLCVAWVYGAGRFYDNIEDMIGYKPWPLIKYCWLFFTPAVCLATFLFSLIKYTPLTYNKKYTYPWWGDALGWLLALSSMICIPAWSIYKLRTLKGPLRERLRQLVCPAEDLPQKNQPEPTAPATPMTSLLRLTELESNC

[8] = molecular target: T1, Sodium- and chloride-dependent GABA transporter 1; experiment: Inhibition of mouse GAT1 stably expressed in HEK293 assessed as inhibition of [3H]GABA uptake after 25 mins by liquid scintillation counting; assay type: cell-based; in short: as §1
[9] = molecular target: Sodium- and chloride-dependent GABA transporter 1 (Mus musculus) (UniProt P31648); experiment: Inhibition of GAT1 in C57BL/6N mouse dentate gyrus granule cells assessed as induction of tonic GABAA receptor-mediated current at -70 mV holding potential UV irradiated compound treated at 20 uM by patch-clamp analysis
[10] = molecular target: Sodium- and chloride-dependent GABA transporter 1 (Mus musculus) (UniProt P31648); experiment: Inhibition of GAT1 in C57BL/6N mouse dentate gyrus granule cells assessed as induction of tonic GABAA receptor-mediated current at -70 mV holding potential non-UV irradiated compound treated at 20 uM by patch-clamp analysis
[11] = molecular target: Sodium- and chloride-dependent GABA transporter 1 (Mus musculus) (UniProt P31648); experiment: Inhibition of GAT1 in C57BL/6N mouse dentate gyrus granule cells assessed as induction of tonic GABAA receptor-mediated current at -70 mV holding potential compound treated at 20 uM followed by neuronal tissue UV-irradiation by patch-clamp analysis
[12] = molecular target: Sodium- and chloride-dependent GABA transporter 1 (Mus musculus) (UniProt P31648); experiment: Selectivity ratio of IC50 for mouse GAT1 stably expressed in HEK293 assessed as inhibition of [3H]GABA uptake after 25 mins to IC50 for mouse GAT1 stably expressed in HEK293 assessed as inhibition of [3H]GABA uptake treated with compound irradiated at 375 nm for 30 mins measured after 25 mins

t1/2 [3] [h] | Compound | IC50 [2] [µM] | IC50 [4] [µM] | IC50 [5] [µM] | IC50 [6] [µM] | IC50 [7] [µM] | IC50 [8] [µM] | further results
57.6 | O=C(O)C1CCCN(CCOCCc2ccc(/N=N\c3ccccc3)cc2)C1 (stereo not given) | – | 4.57 | – | – | – | – | –
140 | O=C(O)C1CCCN(CCOCCc2cccc(/N=N\c3ccccc3)c2)C1 (stereo not given) | – | 4.17 | – | – | – | – | –

Further lines, the compound ahead of its results:

Compound | t1/2 [3] [h] | IC50 [2] [µM] | IC50 [4] [µM] | IC50 [5] [µM] | IC50 [6] [µM] | IC50 [7] [µM] | IC50 [8] [µM] | further results
O=C(O)[C@@H]1CCCN(CCOCCc2ccc(/N=N\c3cccc4ccccc34)cc2)C1 | – | 0.794 | – | – | – | – | – | t1/2 [1]: 13.6 h
O=C(O)C1CCCN(CCOCCc2ccccc2/N=N\c2ccccc2)C1 (stereo not given) | 115 | – | 5.5 | – | – | – | – | –
O=C(O)C1CCCN(CCOCCc2ccccc2/N=N/c2ccccc2)C1 (stereo not given) | – | – | 5.5 | 562 | 234 | 145 | 10.7 | –
O=C(O)[C@@H]1CCCN(CCOCCc2cccc(/N=N/c3cccc4ccccc34)c2)C1 | – | 1.66 | – | 30.9 | 64.6 | 25.1 | 0.407 | inhibition [9]: inactive; inhibition [10]: Active; inhibition [11]: inactive; Ratio IC50 [12]: 4
O=C(O)[C@@H]1CCCN(CCOCCc2cccc(/N=N\c3cccc4ccccc34)c2)C1 | – | 1.66 | – | – | – | – | – | t1/2 [1]: 19.3 h
O=C(O)C1CCCN(CCOCCc2cccc(/N=N/c3ccccc3)c2)C1 (stereo not given) | – | – | 4.17 | 209 | 339 | 148 | 3.16 | –
O=C(O)[C@@H]1CCCN(CCOCCc2ccc(/N=N/c3cccc4ccccc34)cc2)C1 | – | 0.794 | – | 22.9 | 20.4 | 19.5 | 0.269 | Ratio IC50 [12]: 3
O=C(O)C1CCCN(CCOCCc2ccc(/N=N/c3ccccc3)cc2)C1 (stereo not given) | – | – | 4.57 | > 1000 | > 1000 | > 1000 | 1.91 | –
